An excerpt weighted towards active compounds, which were near 1.9% of everything screened.
SUMO1 PPI mod: modulators of human SUMO1-mediated protein-protein interactions. SUMO1 binding to a labelled peptide, TR-FRET, 1 h. P63165. AID 602429. inhibition, % at 20 µM. actives 0.33% (n = 360,000); in the data active = inhibition above about 37%
Target sequence (P63165 whole entry, looked up): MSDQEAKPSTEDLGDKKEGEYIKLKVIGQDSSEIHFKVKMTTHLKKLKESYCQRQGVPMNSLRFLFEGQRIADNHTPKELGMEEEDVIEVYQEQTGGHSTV
STEP block: inhibitors of human striatal-enriched phosphatase STEP; P54829; recombinant STEP, OMFP fluorogenic substrate, fluorescence; inhibition, % at 20 µM; actives 0.25% (n = 360,000); AID 588621;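 active = inhibition at 20 µM, scaled per plate between control wells, above about 37%, limit read from the data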;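 also: 0% = DMSO with enzyme and substrate and 100% = substrate only without enzyme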
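Assay system: isolated STEP enzyme / Timing: 20 min at room temperature, dark / Doses: 20 µM, 1% DMSO / Technique: fluorescence intensity, excitation 480 nm, emission 540 nm / Reagent: fluorogenic phosphatase substrate OMFP at 25 µM final / Measure: percent inhibition scaled to no-enzyme and uninhibited-enzyme controls, plate-pattern corrected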
CSN inh: blocks human CSN-mediated cullin deneddylation. Q92905. actives 0.38% (n = 360,000). inhibition, % at 12.5 µM. Purified CSN, SCF-Nedd8-OG deneddylation, fluorescence polarization. AID 651999;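 active = pattern-corrected inhibition above about 35%, with an unprinted fluorescence ratio check between 0.5 and 1.5, limit read from the data, passing the limit was not always enough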;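 also: 0% = enzyme with substrate and 100% = substrate without enzyme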
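Assay system: purified human Csn5 enzyme expressed in HEK293T cells; Input: 0.24 nM Csn5 enzyme, final concentration; Reagent: 10 nM SCFSkp2-Nedd8OG; Compound dosing: 12.5 µM single point; Times: reaction 90 min, room temperature; Technique: fluorescence polarization readout.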
Scp1 inh: inhibitors of human Scp-1 phosphatase; Q9GZU7; Recombinant Scp1, phosphopeptide, malachite green phosphate absorbance; inhibition, % at 20 µM; actives 0.88% (n = 340,000); AID 493091;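 active = inhibition above about 50% at 20 µM, limit read from the data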;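 also: plate controls were DMSO wells with enzyme for no effect and wells lacking enzyme for full effect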
Target sequence (Q9GZU7 76-261 limits assumed): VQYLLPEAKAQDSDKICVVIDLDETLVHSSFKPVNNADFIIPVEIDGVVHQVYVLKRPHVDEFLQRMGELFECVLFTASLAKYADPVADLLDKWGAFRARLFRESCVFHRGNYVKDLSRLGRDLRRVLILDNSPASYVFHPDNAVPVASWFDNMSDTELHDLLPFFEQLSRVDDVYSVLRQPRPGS
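Assay system: SCP-1 catalytic fragment, aa 76-261 | Buffer or medium: Tris acetate buffer pH 5.5 with MgCl2 and Tween-20 | Compound: One concentration, 20 µM, with 1.0% DMSO | Also added: Phospho 17-mer peptide substrate | Signal: Absorbance at 630 nm | Incubation: 45 min enzyme reaction at room temperature | Measure: % inhibition of SCP-1 phosphate liberation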
LMPTP inh: blocks human LMPTP phosphatase | recombinant LMPTP-A, OMFP fluorogenic substrate, fluorescence intensity | AID 651560 | actives 0.22% (n = 360,000) | inhibition, % at 20 µM | P24666;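 active = compounds that cut the enzyme signal by at least half of the control window in the single-dose screen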;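 also: plate controls were DMSO wells with enzyme plus substrate for no effect and substrate without enzyme for full effect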
Target sequence (P24666 whole entry, looked up): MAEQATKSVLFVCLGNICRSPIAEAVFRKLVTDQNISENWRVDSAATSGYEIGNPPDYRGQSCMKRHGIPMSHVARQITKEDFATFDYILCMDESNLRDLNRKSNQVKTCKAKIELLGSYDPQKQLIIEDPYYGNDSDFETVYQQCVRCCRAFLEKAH
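Assay system: LMPTP-A phosphatase enzyme | Input: 0.625 nM enzyme | Also added: Fluorogenic phosphatase substrate OMFP at 400 µM final | Compound dosing: One test concentration per compound, 20 µM, with 3% DMSO overall | Schedule: 50 min enzyme reaction at room temperature, protected from light | Signal: Fluorescence intensity | Benchmarks: no-enzyme and uninhibited controls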
DNMT1 block: DNMT1 (human) enzyme inhibition | P26358 | DNMT1 molecular beacon, Hinp1I cleavage, fluorescence | inhibition (reported as % activation of signal), % at 10 µM | actives 0.83% (n = 360,000) | AID 588458; in the data active = inhibition above about 50%
Scp-1 conf: Scp-1 (human) inhibition, single-dose confirmed; inhibition, % at 20 µM; AID 540281; shares compounds with Scp1 inh; recombinant SCP-1 catalytic domain, phosphate release, malachite green absorbance; actives 61% (n = 2,500);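 also: plate controls were DMSO with enzyme for no effect and buffer wells lacking enzyme for full effect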
Scp-1 MG ctr: colorimetric interference in Scp-1 counter-screen; shares compounds with Scp1 inh; Colorimetric interference counterscreen, malachite green absorbance 630 nm; apparent inhibition (interference), % at 20 µM; 2,500 tested, under 10 active; AID 540313;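 also: compounds added after enzyme reaction finished so only phosphate colour detection is probed; plate controls were DMSO wells with completed Scp-1 reaction for no effect and substrate wells lacking enzyme for full effect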
Scp-1 Tm shift: binds human Scp-1, shifting its melting temperature; thermal shift relative to vanadate control, % at 40 µM; AID 540329; Recombinant SCP1, Sypro Orange thermal shift Tm; actives 25% (n = 1,500); shares compounds with Scp1 inh;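 active = substances whose mean melting-temperature shift, as a percentage of the reference inhibitor's shift, reaches about 5.3%, limit read from the data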;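 also: 0% = Tm of DMSO wells and 100% = Tm with sodium orthovanadate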
DNMT1 inh conf: DNMT1 inhibition confirmation, single concentration; shares compounds with DNMT1 block; DNMT1 molecular beacon HinP1I cleavage, fluorescence; inhibition, % at 10 µM; actives 8% (n = 2,300);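 active = average inhibition of at least 30% in the single-concentration confirmation test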
DNMT1 interf: counter-screen for DNMT1 inhibitors: spectral interference. AID 602387. actives 1% (n = 2,300). DNMT1 molecular beacon spectral interference counterscreen, fluorescence 485/520. shares compounds with DNMT1 block. activation (fluorescence interference), % at 10 µM;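 active = activation of at least 30% at 10 µM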;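 also: DNMT1 catalytic domain with a HinP1I cleavage step and a FAM/dabcyl DNA beacon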
* = called active by the depositor; / = not tested or not shown.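 The calls were made as follows, unless noted: active = inhibition of at least 30% at 20 µM; inactive = the rest.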

SMILES	SUMO1 PPI mod	STEP block	CSN inh	Scp1 inh	LMPTP inh	DNMT1 block	Scp-1 conf	Scp-1 MG ctr	Scp-1 Tm shift	DNMT1 inh conf	DNMT1 interf
Cc1ccc(CNC(=O)c2ccc(-n3cccc3)cc2)cc1	4	4	22	55*	12	95*	64*	-7	-2	13	5
COc1ccc(C(=O)OCc2ccccc2C#N)cc1S(=O)(=O)N1CCOCC1	-1	1	4	/	-1	2	/	/	/	/	/
O=C(Nc1ccc(NC(=O)c2cccs2)cc1)c1ccc(Br)o1	22	29	13	61*	42	54*	72*	-12	-9	-1	-5
CC(=O)Nc1ccc(S(=O)(=O)NCCN2CCNC2=O)cc1Cl	8	1	-2	-2	0	3	-16	-13	/	/	/
COc1ccccc1C(=O)Nc1nnc(-c2ccc(F)cc2)s1	-11	3	0	3	6	2	/	/	/	/	/
O=C(COC(=O)c1cnc(Cl)c(Cl)c1)NC1CCCC1	3	2	-2	/	-1	-4	/	/	/	/	/
CCc1ccc(Nc2nnc(SCC(=O)NC(=O)CN3CCCC3=O)s2)cc1	9	35	8	65*	14	64*	48*	-10	-6	1	0
O=C1CCCN1CCCNC(=S)Nc1ccccc1Cl	0	5	2	-5	-1	3	1	3	/	/	/
COC(=O)N/N=C/c1ccc(OC(=O)/C=C/c2ccco2)cc1	-12	6	32	56*	5	53*	9	-21	/	3	6
COc1cccc(/C=N/NC(=O)c2c(C)nc3ccc(Cl)cn23)c1O	-10	0	9	-2	0	-2	/	/	/	/	/
COc1cc(C(C)=O)ccc1OCC(=O)N1CCCC1c1ccc2c(c1)OCCCO2 (stereo not drawn)	4	2	0	/	0	-3	/	/	/	/	/
Cc1ccc(CCN2CC(C(=O)NCCCN3CCOCC3)CC2=O)cc1 (stereo not drawn)	-2	-8	1	-2	-3	2	-9	-11	/	/	/
Cn1c(=O)c(C(=O)CN2CC(=O)Nc3ccccc32)c(N)n(Cc2ccccc2)c1=O	2	0	8	-7	0	2	-7	-11	/	/	/
Cc1ccc(N=Nc2ccc(O)c(/C=N\NC(=O)c3ccc(N)cc3)c2)cc1C	2	38	-6	95*	41	81*	74*	-11	-1	1	1
CC1C/C(=N\NC(N)=S)c2cc(Cl)ccc2S1 (stereo not drawn)	-2	-2	3	-11	1	0	/	/	/	/	/
Cc1ccc2nc(/C(C#N)=C/c3ccc(-c4cccc([N+](=O)[O-])c4)o3)[nH]c2c1	-5	94*	45	90*	44	83*	73*	-1	11*	-1	-4
O=C(N/N=C/C=C\c1ccccc1[N+](=O)[O-])c1cc(-c2ccc3ccccc3c2)n[nH]1	-1	30	33	96*	42	68*	86*	-4	2	4	-4
CCOc1ccc(-c2nc(CS(=O)(=O)CC(=O)NCc3ccc(F)cc3)c(C)o2)cc1	3	1	1	-9	0	-9	/	/	/	/	/

Screening data (PubChem)
